This passage reports Drug metabolism, Activity and Stability results from ChEMBL document CHEMBL4308895, “A thiol-inducible and quick-response DNA cross-linking agent” (Bioorg Med Chem Lett, 2019).

Data set [1] in a line: L-cysteine reactivity in pH 7.3 phosphate buffer assessed as color change from red to orange at 5 mM measured after 1 min. The note with it: pH 7.3, 1 min, 5000 µM. The format is physicochemical. In short, it runs like this:
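Agent at 5, 2.5 or 1 mM in phosphate buffer pH 7.3, mixed with L-Cys at twice the agent concentration (10, 5, 2 mM). Color change scored visually against agent-alone samples.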

In the next data set the test system is DNA. In words: Induction of Escherichia coli pBR322 DNA cross-linking at 1 mM after 12 hrs in presence of GSH by agarose gel electrophoresis relative to control. The format is nucleic-acid assay. In short, it runs like this:
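Linearized pBR322 plasmid DNA in phosphate buffer pH 7.3 with 1 mM agent plus 2 mM GSH. Cross-linking resolved by denaturing alkaline agarose gel electrophoresis, untreated plasmid as control lane. Yield given as percent cross-linked DNA.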

The nature of data set [2]: Stability of the compound under electrospray ionisation mass spectra condition. It is filed as physicochemical.
Data set [3] in a line: Stability in pH 7.3 phosphate buffer saline measured within 1.5 hrs by 1H-NMR analysis. The note with it: pH 7.3, 1.5 h. It is filed as physicochemical.
Data set [4] in a line: Glycine reactivity in DMSO-d6/D2O mixture assessed as 1,4-Dihydroxy-2, 5-di-(trimethylammonium iodide-methyl)phenyl formation at 5 mM by 1H-NMR analysis.
Data set [5] is described as follows: L-proline reactivity in DMSO-d6/D2O mixture assessed as 1,4-Dihydroxy-2, 5-di-(trimethylammonium iodide-methyl)phenyl formation at 5 mM by 1H-NMR analysis.
Data set [6] in a line: L-valine reactivity in DMSO-d6/D2O mixture assessed as 1,4-Dihydroxy-2, 5-di-(trimethylammonium iodide-methyl)phenyl formation at 5 mM by 1H-NMR analysis.
Data set [7] can be described thus: Beta-alanine reactivity in DMSO-d6/D2O mixture assessed as 1,4-Dihydroxy-2, 5-di-(trimethylammonium iodide-methyl)phenyl formation at 5 mM by 1H-NMR analysis.
A short description of data set [8]: Drug metabolism in pH 7.3 phosphate buffer saline assessed as 1,1'-(2-(2,4-dinitrophenylsulfonyloxy)-5-hydroxy-1,4-phenylene)bis(N,N,N-trimethylmethanaminium)iodide formation measured after 5 mins by 1H-NMR analysis.
Data set [9] is described as follows: L-arginine reactivity in DMSO-d6/D2O mixture assessed as 1,4-Dihydroxy-2, 5-di-(trimethylammonium iodide-methyl)phenyl formation at 5 mM by 1H-NMR analysis.
A short description of data set [10]: Drug metabolism in pH 7.3 phosphate buffer saline assessed as 2, 4-dinitrobenzene sulfonic acid formation measured immediately by 1H-NMR analysis.
Data set [11] is described as follows: Drug metabolism in pH 7.3 phosphate buffer saline assessed as 1,4-Dihydroxy-2, 5-di-(trimethylammonium iodide-methyl)phenyl formation measured after 0.5 to 6 hrs by 1H-NMR analysis.

With `Cc1cc(C[N+](C)(C)C)c(OS(=O)(=O)c2ccc([N+](=O)[O-])cc2[N+](=O)[O-])c(C[N+](C)(C)C)c1.[I-].[I-]`, the Drug metabolism entry in data set [1] is recorded as “Metabolite_Detected”. Moreover, the Activity in the data set with DNA turned out to be 0%.

Consider `C[N+](C)(C)Cc1cc(-c2ccc(O)c(C[N+](C)(C)C)c2)ccc1O.[I-].[I-]`, for which, in the data set on DNA, the Activity came out at 0%. Also, in [2], the Stability result is “Unstable”.

Take `C[N+](C)(C)Cc1cc(-c2ccc(OS(=O)(=O)c3ccc([N+](=O)[O-])cc3[N+](=O)[O-])c(C[N+](C)(C)C)c2)ccc1OS(=O)(=O)c1ccc([N+](=O)[O-])cc1[N+](=O)[O-].[I-].[I-]`: the Drug metabolism entry in data set [1] is listed as “Metabolite_Detected”. The Activity in the data set on DNA came out at 0%. Besides, in data set [3], the Stability result is given as “Stable”.

For the molecule `C[N+](C)(C)Cc1cc(OS(=O)(=O)c2ccc([N+](=O)[O-])cc2[N+](=O)[O-])c(C[N+](C)(C)C)cc1OS(=O)(=O)c1ccc([N+](=O)[O-])cc1[N+](=O)[O-].[I-].[I-]`, the Drug metabolism entry is “Metabolite_Detected” in data set [1]; “Metabolite not detected” in data set [4]; “Metabolite not detected” in data set [5]; “Metabolite not detected” in [6]; “Metabolite not detected” in [7]; “Metabolite detected” in data set [8]. For the same molecule, the values for the Drug metabolism result in data set [9] and in [10] were “Metabolite not detected” and “Metabolite detected”, respectively. The Activity in the data set on DNA worked out at 34%.

As for `Cc1cc(C[N+](C)(C)C)c(O)c(C[N+](C)(C)C)c1.[I-].[I-]`, in the data set with DNA, the Activity turned out to be 0%. Moreover, in data set [2], the Stability entry is on record as “Unstable”.

For the molecule `C[N+](C)(C)Cc1cc(O)c(C[N+](C)(C)C)cc1O.[I-].[I-]`, the Activity with DNA stood at 43%. Also, the Stability entry in data set [2] is given as “Unstable”.

With `C[N+](C)(C)Cc1cc(OS(=O)(=O)c2ccc([N+](=O)[O-])cc2[N+](=O)[O-])c(C[N+](C)(C)C)cc1O`, the Drug metabolism entry in data set [11] was “Metabolite not detected”.
